Bioassay records: PubChem, Johns Hopkins Ion Channel Center
KCNK3 block – human KCNK3 channel inhibitors, primary screen, CHO cells, FluxOR thallium flux, B-score. Potassium channel subfamily K member 3 (Homo sapiens), O14649. FluxOR fluorescence; hits give low values. B-score at 10 µM. hit rate 0.84% among 340,000. AID 602410, 2012;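 active = B-score under library mean minus 4 SD, starting fluorescence ratio at most library mean plus 5 SD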;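 note: more negative B-score means stronger inhibition of thallium flux through KCNK3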
KCNK9 block – KCNK9 potassium channel inhibitors, primary screen, HEK293 cells, thallium flux; Potassium channel subfamily K member 9 (Homo sapiens), Q9NPC2; FluxOR thallium flux fluorescence; hits give low values; B-score at 10 µM; hit rate 1.2% among 310,000;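 active = ratio B-score over 3 SD below the library mean, with starting fluorescence within 5 SD of its mean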;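 note: negative B-score means less thallium flux so channel inhibition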
KCNQ1 block – inhibitors of human KCNQ1 channel, primary screen, cell-based, thallium flux, high-throughput; Potassium voltage-gated channel subfamily KQT member 1 (Homo sapiens), P51787; CHO-K1 KCNQ1, FluxOR thallium flux fluorescence; hits give high values; B-score at 10 µM; hit rate 1.3% among 310,000; AID 2642, 2010;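 active = compounds whose thallium flux B-score, printed positive for inhibition, exceeds three library SD while starting fluorescence stays within three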;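 note: channel opened by potassium depolarization with thallium stimulus after 20 min compound exposure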
hERG protect – hERG rescue from dofetilide block, primary screen, cell-based, CHO-hERG, FluxOR thallium flux, dofetilide IC70; hit rate 0.51% among 310,000; activation (rescue from dofetilide block), less the hit threshold, % at 10 µM; Voltage-gated inwardly rectifying potassium channel KCNH2 (Homo sapiens), Q12809; AID 1511, 2009; dofetilide IC70 present;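 active = activation above the mean of controls blocked by dofetilide plus 5 SD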;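 note: thallium influx through hERG after potassium depolarization seen as dye fluorescence rise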
KCNQ1 act – potentiators or activators of KCNQ1 channel, primary screen, cell-based, thallium flux, high-throughput; hit rate 0.35% among 310,000; CHO-K1 KCNQ1, thallium flux FluxOR fluorescence; hits give high values; AID 2648, 2010; Potassium voltage-gated channel subfamily KQT member 1 (Homo sapiens), P51787; B-score at 10 µM;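 active = fluorescence ratio B-score, a plate-corrected score, at least three library SD, with initial intensity B-score within 5 SD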
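Assay system: CHO-K1 cells stably expressing KCNQ1. Medium: assay buffer for compound exposure, DMSO matched across wells. Timing: 37 °C overnight plating, 90-min dark dye load, 20-min compound pretreatment. Signal: kinetic FluxOR fluorescence, 10 s baseline plus 110 s post-stimulus.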
Kir21 block – inhibitors of mouse Kir2.1 inward-rectifier potassium channel; Inward rectifier potassium channel 2 (Mus musculus), P35561; HEK293-Kir2.1, FluxOR thallium flux fluorescence; hits give low values; B-score at 10 µM; hit rate 0.85% among 310,000; AID 1672, 2009;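 active = fluorescence ratio B-score at or below minus 3 SD of library scores, with starting-brightness B-score within 2 SD, cut at about -4.2 in these data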;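 note: channel flux triggered by added potassium and thallium sulfate stimulus; B-score of peak minus minimum fluorescence over baseline after thallium stimulus; more negative B-score means stronger Kir2.1 block with less thallium influx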
* hit, by the source's call. In the library only some 3.7% were active in any assay of this set; here they are far more common.

Screening O=C(CCN1C(=O)/C(=C\c2ccccc2)SC1=S)NNC(=O)c1ccccc1O returned KCNK3 block inactive, KCNK9 block inactive, KCNQ1 block inactive, hERG protect -11, KCNQ1 act inactive and Kir21 block -0.82.
CCOC(=O)c1nc(NCc2ccccc2F)c2ccccc2n1 was read as KCNK3 block inactive, KCNK9 block inactive, KCNQ1 block inactive, hERG protect -8, KCNQ1 act inactive and Kir21 block -0.09.
CC1(C)C[C@@H]2C[C@@](C)(CN2C(=O)c2cc(COc3cccc(C(F)(F)F)c3)on2)C1 was read as KCNK3 block inactive, KCNK9 block inactive, KCNQ1 block 7*, hERG protect -14, KCNQ1 act inactive and Kir21 block -0.01.
For C=CCSC1=N/C(=C\c2cc(OCC)c(OC(C)=O)c([N+](=O)[O-])c2)C(=O)S1 the results were KCNK3 block inactive, KCNK9 block inactive, KCNQ1 block 9*, hERG protect -17, KCNQ1 act inactive and Kir21 block 0.02.
For COc1cc2c(cc1OC)C(Cc1ccccc1[N+](=O)[O-])=NCC2 the results were KCNK3 block inactive.
For COc1ccc(C(C(=O)OCCN(C)C)c2ccccc2)cc1 (stereo not drawn) the results were KCNK3 block inactive, KCNK9 block -6.8*, KCNQ1 block inactive, hERG protect -3, KCNQ1 act inactive and Kir21 block -1.3.
Screening Cc1ccnc(N2CCCC(C(=O)Nc3cccc(C)c3C)C2)n1 (stereo not drawn) returned KCNK3 block inactive, KCNK9 block inactive, KCNQ1 block inactive, hERG protect -6, KCNQ1 act inactive and Kir21 block 0.64.
CCc1nnc(NC(=O)c2cccc(C(=O)Nc3nnc(CC)s3)n2)s1 was read as KCNK3 block inactive, KCNK9 block inactive, KCNQ1 block inactive, hERG protect 4.9*, KCNQ1 act inactive and Kir21 block 1.3.
C=CCOC(=O)/C(=C\c1cccc2ccccc12)NC(=O)c1ccccc1 was read as KCNK3 block inactive, KCNK9 block inactive, KCNQ1 block inactive, hERG protect -6, KCNQ1 act inactive and Kir21 block 1.1.
For CCOc1ccc(S(=O)(=O)N2CCCCC2)cc1NC(=O)Cc1cccs1 the results were KCNK3 block inactive, KCNK9 block inactive, KCNQ1 block inactive, hERG protect -8, KCNQ1 act inactive and Kir21 block 0.15.
C=CCN1/C(=C2/SC(=S)N(C)C2=O)Sc2ccccc21 was read as KCNK9 block inactive, KCNQ1 block inactive, hERG protect -13, KCNQ1 act inactive and Kir21 block -1.2.
`CCOC(=O)C(=CNc1ccc(S(N)(=O)=O)cc1)C(=O)OCC` gave KCNK3 block inactive, KCNK9 block inactive, KCNQ1 block inactive, hERG protect -8, KCNQ1 act inactive and Kir21 block 0.98.
Screening O=C(Nc1ccccn1)C1CCCN(c2ncnc3c2nc2n3CCCCC2)C1 (stereo not drawn) returned KCNK3 block inactive, KCNK9 block inactive, KCNQ1 block inactive, hERG protect -16, KCNQ1 act inactive and Kir21 block -1.6.
For COc1cccc(C(=O)Nc2ccc(-c3nc4ccccc4o3)c(O)c2)c1 the results were KCNK3 block inactive, KCNK9 block inactive, KCNQ1 block inactive, hERG protect -6, KCNQ1 act inactive and Kir21 block -1.
`CC(=O)OCC(=O)[C@@]1(OC(C)=O)[C@@H](C)C[C@H]2[C@@H]3C[C@H](F)C4=CC(=O)C=C[C@]4(C)[C@@]3(F)[C@@H](O)C[C@@]21C` gave KCNK3 block inactive, KCNK9 block inactive, KCNQ1 block inactive, hERG protect -11, KCNQ1 act 29* and Kir21 block -0.94.
`CCC[C@@H](CNC)NC[C@H](Cc1ccccc1)NCCCCc1ccccc1` gave KCNK3 block inactive, KCNK9 block inactive, KCNQ1 block inactive, hERG protect -11, KCNQ1 act inactive and Kir21 block -4.5*.
CCOC(=O)C1=C(CSc2nc(-c3ccncc3)ccc2C#N)OC(N)=C(C#N)C1c1ccc(OC)cc1 (stereo not drawn) was read as KCNK3 block inactive, KCNK9 block -7.9*, KCNQ1 block inactive, hERG protect -12, KCNQ1 act inactive and Kir21 block -0.18.
